pEC50: −log10 of the molar value. The source made the active and inactive calls. The calls are words filed in the database; no cut-off is given here.

Experiment [1] addresses T1, Vitamin D3 receptor (Homo sapiens, UniProt P11473).
T1 sequence (P11473 whole entry): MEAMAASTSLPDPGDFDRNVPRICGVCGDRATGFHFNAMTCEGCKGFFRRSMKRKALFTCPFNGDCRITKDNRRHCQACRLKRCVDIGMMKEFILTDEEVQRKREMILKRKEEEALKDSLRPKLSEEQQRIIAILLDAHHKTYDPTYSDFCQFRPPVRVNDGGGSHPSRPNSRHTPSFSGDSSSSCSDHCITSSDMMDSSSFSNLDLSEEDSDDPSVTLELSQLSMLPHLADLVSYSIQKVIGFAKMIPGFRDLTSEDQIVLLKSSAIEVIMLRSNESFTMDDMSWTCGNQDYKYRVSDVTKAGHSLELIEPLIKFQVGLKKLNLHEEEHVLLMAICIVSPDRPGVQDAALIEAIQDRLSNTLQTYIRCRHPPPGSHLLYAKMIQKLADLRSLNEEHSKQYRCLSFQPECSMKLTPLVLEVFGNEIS
Briefly: Transactivation of VDR in human HaCaT cells after 24 hrs by luciferase reporter gene assay. It counts as cell-based. In general terms: In a reporter assay the amount or activity of a reporter protein is the signal.

Experiment [2] is described as follows: Antiinflammatory activity in DBA/1 mouse splenocytes assessed as IFNgamma production at 100 nM after 2 hrs by ELISA (reference value: 731 +/- 15 pg/ml). It is filed as functional, Splenocyte. In general terms: ELISA stands for enzyme-linked immunosorbent assay.
The nature of experiment [3]: Upregulation of LAIR-1 expression in DBA/1 mouse splenocytes at 10^-7 M after overnight incubation by flow cytometric analysis (reference value: 973 +/- 95). It counts as functional, cell-based. To be noted: Splenocyte. The method in brief:
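Splenocytes isolated from DBA/1 mice were cultured overnight with secosteroid at 10−7 M or vehicle control. Cells were stained with fluorochrome-labelled anti-CD4 and anti-LAIR-1 antibodies and analysed by multiparameter flow cytometry, gating on CD4 cells. At least 10 000 cells were counted per sample. Read-out is LAIR-1 mean fluorescence, given as the mean of two separate analyses ± SD.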
(A flow cytometer gives signals particle by particle.)

The target of experiment [4] is T1, Vitamin D3 receptor. Briefly: Transactivation of VDR in human Caco2 cells after 24 hrs by luciferase reporter gene assay. It counts as cell-based, Caco-2.
Experiment [5] has as its target T2, 25-hydroxyvitamin D-1 alpha hydroxylase, mitochondrial (Mus musculus) (UniProt O35084).
T2 sequence (whole entry): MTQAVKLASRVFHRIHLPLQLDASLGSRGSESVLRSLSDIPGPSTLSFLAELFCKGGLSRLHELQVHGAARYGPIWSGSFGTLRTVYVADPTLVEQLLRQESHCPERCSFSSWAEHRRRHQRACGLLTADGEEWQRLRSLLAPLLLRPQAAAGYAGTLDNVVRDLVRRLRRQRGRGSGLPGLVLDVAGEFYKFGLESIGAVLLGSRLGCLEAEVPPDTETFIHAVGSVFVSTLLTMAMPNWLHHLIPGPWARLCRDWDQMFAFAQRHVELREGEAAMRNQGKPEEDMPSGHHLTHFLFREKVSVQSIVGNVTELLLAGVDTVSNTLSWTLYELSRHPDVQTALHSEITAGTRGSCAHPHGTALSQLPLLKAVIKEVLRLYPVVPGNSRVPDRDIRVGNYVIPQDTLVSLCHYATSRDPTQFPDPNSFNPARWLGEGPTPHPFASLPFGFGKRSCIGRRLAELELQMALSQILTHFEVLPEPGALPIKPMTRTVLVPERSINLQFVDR
Briefly: Substrate activity at mouse CYP27B1 assessed as 1alpha-hydroxylation by measuring ratio of Kcat to Km after 2 mins by reverse-phase HPLC analysis. The essentials:
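Substrates incorporated into dioleoylphosphatidylcholine/cardiolipin vesicles over a range of concentrations and incubated 2 min. Products extracted with dichloromethane and quantified by reverse-phase C18 HPLC. Km and kcat from a Michaelis–Menten fit (±SE of fit); kcat/Km expressed per mmol/mol phospholipid.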

Experiment [6] has as its target T3, Vitamin D3 receptor (Homo sapiens) (UniProt P11473).
T3 sequence (whole entry): T1 sequence (P11473 whole entry)
Briefly: Transactivation of VDR in human HaCaT cells up to 1000 nM after 24 hrs by luciferase reporter gene assay. It is filed as cell-based. The method in brief:
(§1)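 Cells were lentivirally transduced with a VDRE-luciferase reporter and selected 1 week with puromycin (1 µg/mL). Seeded at 1000 cells/well in FBS-free medium for 24 h, then treated 24 h with secosteroids in DMSO (0.1% final; 0.1% DMSO as vehicle control). Luciferase read by ONE-Glo. Triplicate per concentration; EC50 reported.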

In experiment [7] the target is T3, Vitamin D3 receptor (Homo sapiens). The experiment is described as follows: Transactivation of VDR in human Caco2 cells up to 1000 nM after 24 hrs by luciferase reporter gene assay. It counts as cell-based. The conditions noted are these: Caco-2. The essentials: as §1

What is called pEC50 is the negative decadic logarithm of the EC50, by convention in mol/L. Read a high pEC50 as a small EC50. In the case of `C=C1/C(=C\C=C2/CCC[C@]3(C)[C@@H]([C@H](C)OCCC(C)(C)O)CC[C@@H]23)C[C@@H](O)C[C@@H]1O` [MAXACALCITOL], the pEC50 in experiment [1] is 7.42; in experiment [4] it was 7.39. In addition, in experiment [2], the Activity was 356 pg/mL. In experiment [3], this molecule came in with a Flu intensity of 1510.

Consider `C=C1CC[C@H](O)C/C1=C/C=C1\CCC[C@@]2(C)[C@H]1CC[C@@H]2[C@@](C)(O)CC[C@H](O)C(C)C`, for which, in experiment [5], the Ratio came out at 0.71 min⁻¹. Also, the outcome in experiment [6] and in experiment [7] was inactive. Moreover, in experiment [2], the Activity worked out at 923 pg/mL. The molecule also yielded a Flu intensity in experiment [3] of 1540.

Molecule `C=C1/C(=C\C=C2/CCC[C@]3(C)[C@@H]([C@H](C)CCCC(C)(C)O)CC[C@@H]23)C[C@@H](O)C[C@@H]1O` had a Flu intensity in experiment [3] of 1640.

With `C=C1/C(=C\C=C2/CCC[C@@]3(C)[C@H]2CC[C@@H]3[C@@](C)(O)CC[C@H](O)C(C)C)C[C@@H](O)C[C@@H]1O`, the pEC50 in experiment [1] is 6.57; in experiment [4], 6.68. Moreover, the Activity in experiment [2] came out at 589 pg/mL. Moreover, the Flu intensity in experiment [3] amounted to 1820.

With `C=C1CC[C@H](O)C/C1=C/C=C1\CCC[C@@]2(C)[C@H]1CC[C@@H]2[C@@](C)(O)CC[C@@H](O)C(C)C`, the Ratio in experiment [5] was determined as 3.9 min⁻¹. Further, the outcome in experiment [6] and in experiment [7] was inactive. The Activity in experiment [2] was 465 pg/mL. Moreover, the Flu intensity in experiment [3] was 1910.

As to `C=C1/C(=C\C=C2/CCC[C@@]3(C)[C@H]2CC[C@@H]3[C@@](C)(O)CC[C@@H](O)C(C)C)C[C@@H](O)C[C@@H]1O`, the pEC50 in experiment [1] was 7.19; in experiment [4], 7.17. In addition, the Activity in experiment [2] is 291 pg/mL. The same molecule returned a Flu intensity in experiment [3] of 2100.
